Values after ≈ are worked out from the molar mass of the structure shown.
Legend:
[1] = fT>MIC in human infected with Pseudomonas aeruginosa isolate 968 at 500 mg administered as 4 hr infusion; assay type: functional
[2] = Cmax in Pseudomonas aeruginosa ATCC 27853 infected neutropenic ICR mouse at 10 mg/kg, sc administered as single dose 2 hrs postinfection by HPLC; assay type: ADME, organism-based; design: dose 10 mg/kg, route subcutaneous; details: in vivo
How it was run: (§1)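 Neutropenic mice (cyclophosphamide ip 150 and 100 mg/kg, 4 and 1 days before inoculation) with uranyl nitrate 5 mg/kg ip 3 days before, for renal impairment. Thigh infection with ATCC 27853 at 10⁶ CFU/ml, 0.1 ml per thigh. Single sc doses 2 h later. Intracardiac blood from 6–12 mice per time point, eight time points over 4 h. Serum assayed by HPLC (linear 0.5–40 μg/ml). One-compartment first-order fit.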

[3] = fT>MIC in human infected with Pseudomonas aeruginosa isolate 1052 at 500 mg administered as 1 hr infusion; assay type: functional
Pseudomonas aeruginosa [4] = assay: Antibacterial activity against Pseudomonas aeruginosa isolate 896 by microdilution method; assay type: functional
Pseudomonas aeruginosa [5] = assay: Antibacterial activity against Pseudomonas aeruginosa isolate 1060 by microdilution method; assay type: functional
How it was run: (§2)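 CLSI broth microdilution in cation-adjusted Mueller-Hinton broth (20–25 mg/liter Ca, 10–12.5 mg/liter Mg). Standard inoculum 10⁵ CFU/ml, incubated in ambient air. Clinical hospital isolates.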

[6] = fT>MIC in human infected with Pseudomonas aeruginosa isolate 869 at 500 mg administered as 1 hr infusion; assay type: functional
[7] = fT>MIC in neutropenic mouse infected with Pseudomonas aeruginosa isolate 931 at 500 mg administered as 4 hr infusion; assay type: functional
How it was run: (§3)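 Mouse fT>MIC was modelled with first-order one-compartment serum PK and 25.2% binding. Mice were neutropenic (cyclophosphamide) with uranyl nitrate renal impairment. Subcutaneous doses were 5.5, 2.25, 4.5, 4.5, 4.5, 4.5, 0.75, 0.375 mg/kg at 0, 0.5, 1.5, 2.5, 3.5, 4.5, 6, 7.5 h per 8-h interval over 24 h.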

[8] = Tmax in Pseudomonas aeruginosa ATCC 27853 infected neutropenic ICR mouse at 50 mg/kg, sc administered as single dose 2 hrs postinfection by HPLC; assay type: ADME, organism-based; design: dose 50 mg/kg, route subcutaneous; details: in vivo; how it was run: as §1
[9] = fT>MIC in human infected with Pseudomonas aeruginosa isolate 1058 at 500 mg administered as 1 hr infusion; assay type: functional
[10] = AUC (0 to 24 hrs) in Pseudomonas aeruginosa ATCC 27853 infected neutropenic ICR mouse at 150 mg/kg, sc administered as single dose 2 hrs postinfection; assay type: ADME, organism-based; design: time < 24 hr, dose 150 mg/kg, route subcutaneous; details: plasma; how it was run: as §1
Pseudomonas aeruginosa [11] = assay: Antibacterial activity against Pseudomonas aeruginosa isolate 1050 by microdilution method; assay type: functional; how it was run: as §2
[12] = AUC in healthy human at 500 mg administered as 4 hr infusion; assay type: ADME, organism-based; details: plasma, iv
[13] = fT>MIC in human infected with Pseudomonas aeruginosa isolate 869 at 500 mg administered as 4 hr infusion; assay type: functional
[14] = fT>MIC in neutropenic mouse infected with Pseudomonas aeruginosa isolate 935 at 500 mg administered as 1 hr infusion; assay type: functional
How it was run: (§4)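 Free-drug time above MIC simulated from one-compartment mouse serum PK (25.2% protein binding). The mice were cyclophosphamide-neutropenic and uranyl nitrate-renally impaired. Regimen was subcutaneous 10, 15, 2.5, 1.25, 0.5, 0.25 mg/kg at 0, 0.5, 2.5, 4, 5.5, 7 h, repeated every 8 h over 24 h.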

[15] = Cmax in healthy human at 500 mg administered as as 4 hr infusion; assay type: ADME, organism-based; design: dose 500 mg; details: in vivo, iv
[16] = Cmax in Pseudomonas aeruginosa ATCC 27853 infected neutropenic ICR mouse at 150 mg/kg, sc administered as single dose 2 hrs postinfection by HPLC; assay type: ADME, organism-based; design: dose 150 mg/kg, route subcutaneous; details: in vivo; how it was run: as §1
[17] = fT>MIC in human infected with Pseudomonas aeruginosa isolate 1060 at 500 mg administered as 4 hr infusion; assay type: functional
[18] = fT>MIC in neutropenic mouse infected with Pseudomonas aeruginosa isolate 1052 at 500 mg administered as 1 hr infusion; assay type: functional; how it was run: as §4
Pseudomonas aeruginosa [19] = assay: Antibacterial activity against Pseudomonas aeruginosa isolate 1029 by microdilution method; assay type: functional
[20] = fT>MIC in human infected with Pseudomonas aeruginosa isolate 906 at 500 mg administered as 1 hr infusion; assay type: functional
[21] = fT>MIC in human infected with Pseudomonas aeruginosa isolate 944 at 500 mg administered as 1 hr infusion; assay type: functional
[22] = fT>MIC in neutropenic mouse infected with Pseudomonas aeruginosa isolate 993 at 500 mg administered as 4 hr infusion; assay type: functional; how it was run: as §3
[23] = fT>MIC in neutropenic mouse infected with Pseudomonas aeruginosa isolate 936 at 500 mg administered as 4 hr infusion; assay type: functional; how it was run: as §3
[24] = fT>MIC in neutropenic mouse infected with Pseudomonas aeruginosa isolate 1060 at 500 mg administered as 1 hr infusion; assay type: functional; how it was run: as §4
Pseudomonas aeruginosa [25] = assay: Antibacterial activity against Pseudomonas aeruginosa isolate 993 by microdilution method; assay type: functional
[26] = fT>MIC in human infected with Pseudomonas aeruginosa isolate 988 at 500 mg administered as 4 hr infusion; assay type: functional
[27] = fT>MIC in human infected with Pseudomonas aeruginosa isolate 936 at 500 mg administered as 4 hr infusion; assay type: functional
[28] = fT>MIC in neutropenic mouse infected with Pseudomonas aeruginosa isolate 1062 at 500 mg administered as 4 hr infusion; assay type: functional; how it was run: as §3
[29] = fT>MIC in neutropenic mouse infected with Pseudomonas aeruginosa isolate 1055 at 500 mg administered as 1 hr infusion; assay type: functional; how it was run: as §4
[30] = AUC (0 to 24 hrs) in Pseudomonas aeruginosa ATCC 27853 infected neutropenic ICR mouse at 10 mg/kg, sc administered as single dose 2 hrs postinfection; assay type: ADME, organism-based; design: time < 24 hr, dose 10 mg/kg, route subcutaneous; details: plasma; how it was run: as §1
[31] = fT>MIC in human infected with Pseudomonas aeruginosa isolate 1036 at 500 mg administered as 1 hr infusion; assay type: functional
[32] = fT>MIC in neutropenic mouse infected with Pseudomonas aeruginosa isolate 906 at 500 mg administered as 1 hr infusion; assay type: functional; how it was run: as §4
[33] = fT>MIC in neutropenic mouse infected with Pseudomonas aeruginosa isolate 1062 at 500 mg administered as 1 hr infusion; assay type: functional; how it was run: as §4
Pseudomonas aeruginosa [34] = assay: Antibacterial activity against Pseudomonas aeruginosa isolate 944 by fractionation study; assay type: functional
[35] = fT>MIC in human infected with Pseudomonas aeruginosa isolate 1029 at 500 mg administered as 1 hr infusion; assay type: functional
[36] = Clearance in Pseudomonas aeruginosa ATCC 27853 infected neutropenic ICR mouse at 10 mg/kg, sc administered as single dose 2 hrs postinfection; assay type: ADME, organism-based; design: dose 10 mg/kg, route subcutaneous; details: in vivo; how it was run: as §1
Pseudomonas aeruginosa [37] = assay: Antibacterial activity against Pseudomonas aeruginosa isolate 979 by microdilution method; assay type: functional
[38] = fT>MIC in neutropenic mouse infected with Pseudomonas aeruginosa isolate 1058 at 500 mg administered as 4 hr infusion; assay type: functional; how it was run: as §3
[39] = fT>MIC in human infected with Pseudomonas aeruginosa isolate 906 at 500 mg administered as 4 hr infusion; assay type: functional
[40] = fT>MIC in neutropenic mouse infected with Pseudomonas aeruginosa isolate 1058 at 500 mg administered as 1 hr infusion; assay type: functional; how it was run: as §4

For `C[C@@H](O)[C@H]1C(=O)N2C(C(=O)O)=C(S[C@@H]3CN[C@H](CNS(N)(=O)=O)C3)[C@H](C)[C@H]12` [DORIPENEM], the fT>MIC [1] was 0%, the Cmax [2] was 16.3 µg/mL and the “fT>MIC” value [3] was 55%. The MIC (Pseudomonas aeruginosa [4]) was 8 mg/L (≈ 19 µM), the MIC (Pseudomonas aeruginosa [5]) was 4 mg/L (≈ 9.51 µM) and the “fT>MIC” value [6] was 90%. The “fT>MIC” value [7] was 52.5%, the Tmax [8] was 22.8 min and the “fT>MIC” value [9] was 40%. The AUC(0-t) at 24 h [10] was 168 µg·h/mL, the MIC (Pseudomonas aeruginosa [11]) was 4 mg/L (≈ 9.51 µM) and the AUC at 4 h [12] was 32.4 µg·h/mL. The fT>MIC [13] was 100%, the fT>MIC [14] was 55% and the Cmax [15] was 7.79 µg/mL. It also gave a Cmax [16] of 194 µg/mL, a fT>MIC [17] of 55% and a fT>MIC [18] of 55%. For the same molecule, the MIC (Pseudomonas aeruginosa [19]) was 0.125 mg/L (≈ 0.297 µM), the “fT>MIC” value [20] was 40% and the “fT>MIC” value [21] was 27.5%. The “fT>MIC” value [22] was 100%, the “fT>MIC” value [23] was 0% and the fT>MIC [24] was 30%. It also gave an MIC (Pseudomonas aeruginosa [25]) of 0.125 mg/L (≈ 0.297 µM), a fT>MIC [26] of 0% and a fT>MIC [27] of 0%. The “fT>MIC” value [28] was 95%, the fT>MIC [29] was 75% and the AUC(0-t) at 24 h [30] was 13.5 µg·h/mL. For the same molecule, the “fT>MIC” value [31] was 40%, the fT>MIC [32] was 42.5% and the fT>MIC [33] was 75%. The MIC (Pseudomonas aeruginosa [34]) was 3 mg/L (≈ 7.13 µM), the “fT>MIC” value [35] was 100% and the CL/F [36] was 0.674 L/h/kg. The MIC (Pseudomonas aeruginosa [37]) was 2 mg/L (≈ 4.76 µM), the “fT>MIC” value [38] was 70% and the fT>MIC [39] was 65%. The fT>MIC [40] was 42.5%.
